# Screens deposited in PubChem by Broad Institute.
# Hits are enriched below; roughly 5.8% of the tested compounds scored in any of these assays.
# T cruzi growth-1 – inhibitors of T. cruzi proliferation; AID 624255; hit rate 5.9% among 77,000; T. cruzi beta-gal in NIH3T3, GalScreen luminescence, 90 h; inhibition, % at 8.34 µM;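 active means mean inhibition above about 93%, with at least 55% of replicates each passing it, limit read from the data, passing the limit was not always enough; inconclusive means only one of those two conditions holds; inactive means neither condition holds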
# KDM4C inh – inhibitors of human demethylase GASC-1 KDM4C | GST-KDM4C 2-372, H3K9me3 peptide, LANCE TR-FRET | inhibition, % at 12.5 µM | Q9H3R0 | AID 720574 | hit rate 0.15% among 96,000;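 active means mean replicate inhibition above about 25%, with at least 55% of replicates also reaching it, limit read from the data, passing the limit was not always enough; inconclusive means only one of those two conditions met; inactive means neither condition met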
#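 System – N-terminal GST-fused human GASC-1 (KDM4C) fragment, residues 2-372 · Input – enzyme final amount 10 nM · Technique – LANCE TR-FRET, Eu antibody, ULight-streptavidin, EDTA, ex 340 nm, em 618/671 nm · Medium – HEPES buffer, pH 7.5, plus ascorbate · Incubation – enzyme reaction 30 min, then detection 60 min, both room temperature · Reagent – H3K9me3 peptide with Fe(II)/2OG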
# IDH1 R132H inh – inhibitors of human IDH1 R132H. O75874. IDH1 R132H reductase, diaphorase/resazurin fluorescence, 60 min. inhibition, % at 10 µM. hit rate 0.18% among 70,000. AID 624101; in the data active means inhibition above about 34%; inconclusive means no clear call, values can overlap the other calls; inactive means below about 11%
# Target sequence (O75874 whole entry R132H): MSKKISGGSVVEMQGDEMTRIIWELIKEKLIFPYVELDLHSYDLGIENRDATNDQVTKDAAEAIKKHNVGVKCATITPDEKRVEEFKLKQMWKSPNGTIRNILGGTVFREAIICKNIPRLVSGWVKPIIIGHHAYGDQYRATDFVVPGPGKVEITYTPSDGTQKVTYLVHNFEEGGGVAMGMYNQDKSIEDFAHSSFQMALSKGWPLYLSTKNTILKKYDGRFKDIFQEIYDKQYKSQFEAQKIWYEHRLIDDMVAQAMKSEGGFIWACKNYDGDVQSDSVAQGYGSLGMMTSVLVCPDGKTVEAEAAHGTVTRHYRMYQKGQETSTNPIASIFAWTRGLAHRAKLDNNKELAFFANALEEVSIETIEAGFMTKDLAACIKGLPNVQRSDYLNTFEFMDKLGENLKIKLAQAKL
# Pf Dd2 inh – blocks growth of Plasmodium falciparum Dd2 parasites; P. falciparum Dd2 growth, SYBR Green, 72 h; hits give low values; activity change, % at 10 µM; hit rate 2.3% among 94,000; in the data active means activity change below about -80%; inconclusive means no clear call, values can overlap the other calls
# T cruzi growth-2 – inhibitors of T. cruzi proliferation; AID 651739; inhibition, % at 8.35 µM; shares compounds with T cruzi growth-1; T. cruzi beta-gal in NIH3T3, GalScreen luminescence, 90 h; hit rate 72% among 5,600;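 active means mean replicate inhibition above about 95% and at least 55% of replicates individually reaching it, limit read from the data; inconclusive means only one of the two criteria is met; inactive means neither criterion is met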
# T cruzi growth-3 – Trypanosoma cruzi proliferation inhibition; shares compounds with T cruzi growth-1; T. cruzi beta-gal in NIH3T3, GalScreen luminescence, 90 h; inhibition, % at 2.09 µM; hit rate 21% among 5,600; AID 651740;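 active means mean inhibition above about 95%, with at least 55% of replicates also reaching it, limit read from the data; inconclusive means meets just one of the two conditions; inactive means meets neither condition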
# 3T3 cytotox – kills mouse NIH/3T3 fibroblasts; shares compounds with T cruzi growth-1; NIH/3T3 viability, CellTiter-Glo ATP luminescence, 90 h; cytotoxicity (signal decrease), % at 8.35 µM; hit rate 14% among 5,600;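 active means mean signal decrease across replicates above about 35% based on untreated-well scatter, with enough replicates individually passing, limit read from the data; inconclusive means no rule stated though some were filed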
# 3T3 cytotox 2 – cytotoxicity in mouse NIH/3T3 fibroblasts. hit rate 56% among 5,600. shares compounds with T cruzi growth-1. AID 651744. inhibition, % at 24.9 µM. NIH/3T3 viability, CellTiter-Glo ATP luminescence, 90 h;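 active means mean loss of cell viability signal at or above a set limit, and enough replicates individually reaching it; inconclusive means meets only the mean limit or only the replicate share; inactive means meets neither condition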
# A number is an active result; 0 = inactive; ? = inconclusive; - = not tested or not shown.
SMILES,T cruzi growth-1,KDM4C inh,IDH1 R132H inh,Pf Dd2 inh,T cruzi growth-2,T cruzi growth-3,3T3 cytotox,3T3 cytotox 2
COC(=O)c1ccccc1NC(=O)CSc1nc2c(cc1C#N)CCCCC2,-,-,0,-,-,-,-,-
COc1ccc(-c2nnc3c4ccccc4c(C)nn23)cc1S(=O)(=O)N1CCN(C)CC1,-,-,0,-,-,-,-,-
OC[C@H]1[C@H](c2ccc(C#CC3(O)CCCC3)cc2)[C@H]2CN(Cc3cccnc3)CCCCN21,0,0,-,0,-,-,-,-
COc1ccc(-c2ccc([C@H]3[C@@H](C#N)N(C(=O)c4cccc(F)c4)[C@H]3CO)cc2)cc1,0,0,-,0,-,-,-,-
CC(O)c1nc2ccccc2n1CCOc1ccc(Br)cc1 (stereo not given),-,-,0,-,-,-,-,-
C[C@H](CO)N1C[C@H](C)[C@H](CN(C)C(=O)Nc2ccc(F)cc2)Oc2ncc(C#Cc3ccccc3)cc2C1=O,109.8,0,-,0,0,0,57.0,102.9
Cc1cc(-c2ccc(Cl)cc2)nc(SCC(=O)Nc2ccccc2)n1,-,-,0,-,-,-,-,-
COc1ccc2c3c(n(C)c2c1)[C@@H](CO)NCC31CCN(Cc2ccccc2F)CC1,-,0,-,0,-,-,-,-
CN(C)C(=O)c1ccc(-c2ccc3c(c2)[C@@H]2[C@@H](CCN2C(=O)c2ccc4c(c2)OCO4)[C@@H](CO)N3)cc1,99.6,0,-,0,108.9,0,0,0
C[C@@H]1CCCCO[C@H](CN(C)S(=O)(=O)c2ccc(F)cc2)[C@H](C)CN([C@H](C)CO)C(=O)c2cc(NS(=O)(=O)c3ccccc3)ccc2O1,104,0,-,0,114,0,0,0
COc1ccc(CNC(=O)c2cc3c(c(-c4cccc(-c5ccc(C#N)cc5)c4)n2)[C@H](CCO)N([S@@](=O)C(C)(C)C)C3)cc1,?,0,0,0,103,0,0,30
COc1cccc(C#Cc2ccc([C@@H]3[C@@H](CO)N4C(=O)CN(C(=O)c5ccccc5)C[C@@H]34)cc2)c1,-,0,-,-91,-,-,-,-
C[C@@H]1CN([C@@H](C)CO)C(=O)c2cccc(NC(=O)CCCCCC(=O)Nc3ccccc3N)c2O[C@@H]1CN(C)S(=O)(=O)c1ccc(Cl)cc1,97.6,0,0,-92.8,103.2,0,0,0
COc1ccc(C#Cc2ccc3c(c2)[C@@H]2[C@@H](CCN2C(=O)c2ccccc2F)[C@H](CO)N3C)cc1,?,0,-,0,111,?,0,54
CC(C)NC(=O)N(C)C[C@@H]1Oc2cc(C#Cc3ccc(F)cc3)ccc2S(=O)(=O)N([C@@H](C)CO)C[C@@H]1C,114,0,0,0,107,0,0,?
C[C@@H]1CCCCO[C@@H](CN(C)C(=O)Nc2ccc(F)cc2)[C@@H](C)CN([C@H](C)CO)C(=O)c2cc(NC(=O)C3CCCCC3)ccc2O1,0,0,0,0,-,-,-,-
C[C@H](CO)N1C[C@H](C)[C@@H](CN(C)Cc2ccc(C(F)(F)F)cc2)Oc2ccc(NC(=O)Cc3ccccc3)cc2CC1=O,106,0,0,0,0,101,0,104
CC(C)CC#Cc1ccc2c(c1)O[C@H](CN(C)Cc1cncnc1)[C@H](C)CN([C@H](C)CO)S2(=O)=O,0,0,0,0,-,-,-,-
COc1cccc(NC(=O)CSc2nnc(-c3ccccc3O)n2-c2ccccc2)c1,-,-,0,-,-,-,-,-
COc1ccc(S(=O)(=O)N(C)C[C@@H]2OCCCC[C@H](C)Oc3ccc(NS(=O)(=O)c4cccs4)cc3C(=O)N([C@@H](C)CO)C[C@H]2C)cc1,0,0,0,0,-,-,-,-
Cc1cc(-c2nc3ccccc3s2)ccc1NC(=O)COc1ccccc1[N+](=O)[O-],-,-,0,-,-,-,-,-
C[C@@H]1CN([C@H](C)CO)C(=O)c2cc(/C=C/c3ccccc3)cnc2O[C@H]1CN(C)Cc1ccc2c(c1)OCO2,121,0,0,0,100,?,38,104
C[C@@H]1CN([C@@H](C)CO)S(=O)(=O)c2ccc(-c3ccc(C(=O)N(C)C)cc3)cc2O[C@@H]1CN(C)Cc1ccc2c(c1)OCO2,?,0,0,0,0,0,0,92.3
C[C@@H]1CN([C@H](C)CO)S(=O)(=O)c2ccc(-c3ccncc3)cc2O[C@@H]1CN(C)C(=O)c1ccc2c(c1)OCO2,0,0,0,0,-,-,-,-
COc1ccc(C(=O)N2C[C@H]3[C@@H](c4ccccc42)[C@H](CO)N3Cc2ccc3c(c2)OCO3)cc1,?,0,-,0,0,0,0,33
SMILES,T cruzi growth-1,KDM4C inh,IDH1 R132H inh,Pf Dd2 inh,T cruzi growth-2,T cruzi growth-3,3T3 cytotox,3T3 cytotox 2
COc1c(Cl)cc(C(=O)Nc2sc3c(c2C(=O)NCc2cccnc2)CCCC3)cc1Cl,-,-,0,-,-,-,-,-
C[C@H]1CN([C@@H](C)CO)S(=O)(=O)c2ccc(-c3cccc(F)c3)cc2O[C@H]1CN(C)S(=O)(=O)c1ccccc1,119,0,0,0,99,106,42,62
COc1ccccc1C#Cc1ccc([C@H]2[C@H](CO)N3CCCCN(C(=O)C4CCCC4)C[C@@H]23)cc1,106.7,-,-,0,106.1,106.5,42.8,105.4
CC(C)C#Cc1ccc([C@H]2[C@@H](CO)N3CCCCN(S(=O)(=O)Cc4ccccc4)C[C@@H]23)cc1,109.4,0,-,0,108.5,0,0,0
COc1ccc(CN2C[C@H](C)[C@@H](OC)CN(C)C(=O)c3ccc(NC(=O)c4nc5ccccc5s4)cc3OC[C@H]2C)cc1,?,0,0,0,110,114,0,0
O=C(O)C[C@@H]1C[C@H]2c3cc(NS(=O)(=O)c4ccccc4)ccc3O[C@H]2[C@@H](CO)O1,0,0,0,0,-,-,-,-
C[C@H](CO)N1C[C@H](C)[C@@H](CN(C)CC2CCCCC2)OCCCC[C@H](C)Oc2ccc(NC(=O)Nc3ccc(F)cc3)cc2C1=O,114,0,0,0,98,111,0,103
Cc1cc(C)cc(N(CC(=O)O)S(=O)(=O)c2ccccc2)c1,-,-,0,-,-,-,-,-
CCC(=O)N1CCCCN2[C@H](CO)[C@H](c3ccc(C#Cc4ccccc4F)cc3)[C@H]2C1,0,0,-,0,-,-,-,-
CC(C)C#Cc1ccc([C@@H]2[C@H]3CN(C(=O)c4ccc5c(c4)OCO5)CCCCN3[C@H]2CO)cc1,0,0,-,0,-,-,-,-
OC[C@H]1[C@H](c2ccc(-c3cccnc3)cc2)[C@@H]2CN(Cc3ccccn3)CCCCN12,?,0,-,0,106,0,0,0
CCOC(=O)c1cnc(SC2CC(=O)N(c3cccc(F)c3)C2=O)nc1N (stereo not given),-,-,0,-,-,-,-,-
O=C(O)CCC1OC(=O)C(=O)C1c1ccccc1 (stereo not given),-,-,0,-,-,-,-,-
CC(C)C#Cc1ccc2c(c1)O[C@@H](CN(C)Cc1cccnc1)[C@@H](C)CN([C@H](C)CO)S2(=O)=O,?,0,-,0,99,0,0,0
CC(C)NC(=O)N1CCCCN2[C@H](CO)[C@H](c3ccc(C#Cc4ccccc4F)cc3)[C@@H]2C1,95.7,0,-,0,109.6,0,41.6,77.1
Cc1cc(C)cc(NC(=O)CN(c2ccc(Cl)cc2Cl)S(C)(=O)=O)c1,-,-,0,-,-,-,-,-
